Measured values published in publication PMC12265513 (bioRxiv, 2025).
pKd: −log10 of the molar value. Peptide text beside a SMILES is read from it. * marks the point of attachment. FITC = O=C1OC2(c3ccc(O)cc3Oc3cc(O)ccc32)c2ccc(NC(=S)*)cc21; Ahx = NCCCCCC(=O)O

What was measured:
[1] = target: GST-fused construct of the NEDD9-SH3 domain (Homo sapiens, UniProt Q14511); test: Fluorescence polarization, direct binding of FITC-labeled pep01 probe
[2] = tested on: NEDD9; test: NEDD9 immunoblot in HPAECs; format: cell-based, human; conditions: 50-200 μM for 30-120 min, basal conditions, vs vehicle, n=3
Procedure, shortened: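 Confluent HPAECs in EBM-2 medium received test compound from a 10 mM DMSO stock, with DMSO as vehicle, for 30, 60 or 120 min. Lysates were immunoblotted with anti-NEDD9 (1:1000) overnight at 4°C, then peroxidase secondary and ECL detection.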

[3] = tested on: NEDD9-SMAD3 complex; test: NEDD9-SMAD3 complex formation; format: cell-based, human; conditions: H2O2 (500 μM) for 20 min, n=3
Procedure, shortened: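 HPAECs were treated with 500 μM H2O2 for 20 min with or without test compound. The complex was measured two ways. One was anti-NEDD9 immunoprecipitation followed by anti-SMAD3 immunoblot. The other was proximity ligation with mouse anti-NEDD9 and rabbit anti-SMAD3, normalised to total NEDD9 expression. n=3.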

[4] = tested on: HPAECs; test: Anti-collagen III immunofluorescence in HPAECs; format: cell-based, human; conditions: 24 hr, n=3
Procedure, shortened: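 HPAECs grown on glass chamber slides were exposed to test compound for 24 hr. They were then fixed in 4% formalin in PBS and blocked with 10% goat albumin in PBS for 1 hr at room temperature. Primary antibody (1:100) was applied overnight at 4°C. Collagen III deposition and NEDD9-positive cells were scored by immunofluorescence.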

[5] = tested on: NEDD9-SH3 (1-64); test: Intact protein mass spectrometry, covalent modification of the SH3 domain; format: binding; conditions: intact MS and 2-D NMR
Procedure, shortened: (§1)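 Dual screen: NEDD9-SH3 (1-64) and BRAF-RBD, each at 1 μM, were mixed in one reaction with 100 μM covalent fragment. Controls were 100 μM iodoacetamide or 1% DMSO. Buffer was 50 mM HEPES pH 7.4, 100 mM NaCl, 4 h at 21°C. Reactions were quenched to 0.2% formic acid and read by RapidFire QTOF MS. Hits formed a single adduct on NEDD9-SH3 at least two-fold greater than on BRAF-RBD.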

[6] = tested on: BRAF-RBD; test: Intact MS counter screen; format: binding; conditions: deconvoluted MS
Procedure, shortened: as §1

**Q.** With C[C@H](NC(=O)[C@H](CCC(=O)O)NC(=O)[C@H](CC(=O)O)NC(=O)CCCCCNC(=S)Nc1ccc2c(c1)C(=O)OC21c2ccc(O)cc2Oc2cc(O)ccc21)C(=O)N1CCC[C@H]1C(=O)N1CCC[C@H]1C(=O)N[C@@H](CCCCN)C(=O)N1CCC[C@H]1C(=O)N[C@@H](CO)C(=O)N[C@@H](CCCNC(=N)N)C(=O)N1CCC[C@H]1C(=O)NCC(=O)N[C@@H](Cc1ccc(O)cc1)C(=O)N1CCC[C@H]1C(=O)N[C@@H](CO)C(N)=O [FITCylated pep01] ({FITC-Ahx}-DEAPPKPSRPGYPS-NH2) as the molecule, how does the pKd [1] read?
**A.** 5.40

**Q.** How did the “NEDD9 protein quantity by immunoblot” value [2] turn out when C=CC(=O)Nc1cc(C(F)(F)F)cc(C(F)(F)F)c1 [Fragment 1, N-[3,5-Bis(trifluoromethyl)phenyl] acrylamide] was run?
**A.** decreased NEDD9 protein quantity

**Q.** What about the NEDD9-SMAD3 complex formation [3] of the same molecule?
**A.** restored NEDD9-SMAD3 complex formation

**Q.** And the “fibrosis in cellulo by anti-collagen III immunofluorescence” value [4]?
**A.** decreased fibrosis

**Q.** For C[C@@H]1CCN(C(=O)CCl)[C@@H](C(N)=O)C1 [Fragment 2, (2R,4R)-1-(2-chloroacetyl)-4-methylpiperridine-2-carboxamide], which “adduct formation to NEDD9-SH3” value [5] is on record?
**A.** dose- and time-dependent increase in adduct formation

**Q.** What about the BRAF-RBD modification [6] of the same molecule?
**A.** did not show BRAF-RBD modification
